14 compounds from ChEMBL document CHEMBL3045336, “Synthesis of 1-triazolyl-4-trimethylsilyl-2-butanol and 1-triazolyl-5-trimethylsilyl-2-pentanol derivatives and an investigation of their fungicidal activities” (Chem Pharm Bull (Tokyo), 2003) can be followed below.

In brackets after ≈: the same amount, converted by molar mass. Some results are limits rather than exact numbers.

In assay [1] the test system is Blumeria hordei. The experiment in a line: Fungicidal activity against Blumeria graminis f. sp. hordei infested first-leaf stage of barley seedlings assessed as growth inhibition applied as spray after 10 days under green house conditions. Format: functional. Conditions: 240 h.
The subject of assay [2] is Rhizoctonia solani. Briefly: Fungicidal activity against Rhizoctonia solani assessed as mycelial growth inhibition after 3 days. Format: functional, organism-based. The procedure, abridged:
(§1)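 Mycelial agar discs (4 mm) placed on potato dextrose agar plates containing test compound and incubated at 25 °C. Pyricularia oryzae was incubated for 7 d and Rhizoctonia solani for 3 d.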

The test system of assay [3] is Pyricularia grisea. The experiment in a line: Fungicidal activity against Magnaporthe oryzae assessed as mycelial growth inhibition after 7 days. Format: functional, organism-based, Pyricularia oryzae. The essentials:
as §1

The term MIC denotes the lowest concentration that inhibits growth of the organism. For `C[Si](C)(C)CCC(O)(Cn1cncn1)c1ccc(F)cc1` (configuration not stated), in assay [1], the MIC was 3 µg/mL (≈ 9.76 µM). Also, the IC50 in assay [2] is over 1 ppm; in assay [3] it was 10 ppm.
For `C[Si](C)(C)CCC(O)(Cn1cncn1)c1ccc(Cl)cc1` (configuration not stated), in that order: 3 µg/mL (≈ 9.26 µM), over 1 ppm and over 10 ppm.
As for `C[Si](C)(C)CCC(O)(Cn1cncn1)c1ccc(Br)cc1` (configuration not stated), the MIC in assay [1] turned out to be 3 µg/mL (≈ 8.14 µM). Besides, the IC50 in assay [2] was over 1 ppm; in assay [3], over 10 ppm.
For `C[Si](C)(C)CCC(O)(Cn1cncn1)c1ccccc1` (configuration not stated), in that order: 3 µg/mL (≈ 10.4 µM), over 1 ppm and over 10 ppm.
With `Cc1ccc(C(O)(CC[Si](C)(C)C)Cn2cncn2)cc1` (configuration not stated), in assay [1], the minimal inhibitory concentration (MIC) is over 3 µg/mL. The results for the IC50 in assay [2] and in assay [3] were over 1 ppm and over 10 ppm, respectively.
On to `COc1ccc(C(O)(CC[Si](C)(C)C)Cn2cncn2)cc1` (configuration not stated), for which, in assay [1], the MIC is over 3 µg/mL. The results for the IC50 in assay [2] and in assay [3] were over 1 ppm and over 10 ppm, respectively.
For `C[Si](C)(C)CCC(O)(Cn1cncn1)c1ccc(F)cc1F` (configuration not stated), in that order: 0.3 µg/mL (≈ 0.922 µM), 0.12 ppm and 3.1 ppm.
With `C[Si](C)(C)CCC(O)(Cn1cncn1)c1ccc(Cl)cc1Cl` (configuration not stated), the MIC in assay [1] came to 0.3 µg/mL (≈ 0.837 µM). The IC50 was 0.05 ppm in assay [2] and 2.57 ppm in assay [3].
For `C[Si](C)(C)CCCC(O)(Cn1cncn1)c1ccc(F)cc1` (configuration not stated), in that order: 3 µg/mL (≈ 9.33 µM), 0.42 ppm and over 3 ppm.
As for `C[Si](C)(C)CCCC(O)(Cn1cncn1)c1ccc(Cl)cc1` (configuration not stated), in assay [1], the MIC worked out at 1 µg/mL (≈ 2.96 µM). The values for the IC50 in assay [2] and in assay [3] were 0.61 ppm and over 3 ppm, respectively.
The like results for `C[Si](C)(C)CCCC(O)(Cn1cncn1)c1ccccc1` (configuration not stated) were, in that order, 3 µg/mL (≈ 9.89 µM), over 1 ppm and over 10 ppm.
As to `C[Si](C)(C)CCCC(O)(Cn1cncn1)c1ccc(F)cc1F` (configuration not stated), the minimum inhibitory concentration (MIC) in assay [1] turned out to be 1 µg/mL (≈ 2.95 µM). In addition, the IC50 is 0.01 ppm in assay [2] and 0.89 ppm in assay [3].
For `C[Si](C)(C)CCCC(O)(Cn1cncn1)c1ccc(Cl)c(Cl)c1` (configuration not stated), in that order: over 3 µg/mL, 1.94 ppm and over 10 ppm.
For `C[Si](C)(C)CC(O)(Cn1cncn1)c1ccc(F)cc1` (configuration not stated) [SIMECONAZOLE], in that order: 0.3 µg/mL (≈ 1.02 µM), 0.04 ppm and 1.09 ppm.
